Measured values as given in ChEMBL document CHEMBL5303300, “EUbOPEN Chemogenomics Library - Multiplex” (2023).
“And” between values parts separate entries of the source, which are not always exact repeats. Identical values can stand only once.

Experiments:
Format in all cases: toxicity, cell-based
HEK-293T = test: Multiplex assay against HEK293T; conditions: human, number of replicates 2
Method in brief: (§1)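 Compound was added to live cells that had been stained at seeding with Hoechst33342, BioTracker Green Microtubule Cytoskeleton Dye, MitoTracker Red and Annexin V Alexa Fluor 680, and imaging followed on a CQ1 microscope at 37°C and 5% CO2. CellPathfinder machine-learning gating divided cells into Hoechst high-intensity objects or normal cells, normal cells into healthy, pyknosed or fragmented nuclei, and pyknosed cells into mitotic or apoptotic. Tubulin, mitochondrial-mass and membrane-permeability phenotypes are per cents of healthy-nucleus cells.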

Fibroblast = test: Multiplex assay against human fibroblast; conditions: number of replicates 2; method in brief: as §1
U2OS = test: Multiplex assay against U2OS; conditions: human, number of replicates 2; method in brief: as §1
[1] = 12 h, 1 µM, compound concentration 1 uM
[2] = 12 h, 10 µM, compound concentration 10 uM
[3] = 24 h, 1 µM, compound concentration 1 uM
[4] = 24 h, 10 µM, compound concentration 10 uM
[5] = 48 h, 1 µM, compound concentration 1 uM
[6] = 48 h, 10 µM, compound concentration 10 uM

CN(C)CCCN1c2ccccc2Sc2ccc(Cl)cc21.Cl [CHLORPROMAZINE HYDROCHLORIDE]
Population Apoptotic (%) (HEK-293T; [1]): 54% and 40%
Population Fragmented Nuclei (%) (HEK-293T; [1]): 3% and 4%
Population Healthy Nuclei (%) (HEK-293T; [1]): 81% and 82%
Population Hoechst High Intensity Objects (%) (HEK-293T; [1]): 13% and 8%
Population Membrane Permeable-Phenotype (%) (HEK-293T; [1]): 1% and 2%
Population Mitochondria Different-Phenotype (%) (HEK-293T; [1]): 25% and 15%
Population Mitotic Cells (%) (HEK-293T; [1]): 45% and 59%
Population Normal (%) (HEK-293T; [1]): 86% and 91%
Population Pyknosed Nuclei (%) (HEK-293T; [1]): 14% and 12%
Population Tubulin-Different-Phenotype (%) (HEK-293T; [1]): 53% and 48%
Total Cell Count (HEK-293T; [1]): 443 and 595
Population Apoptotic (%) (HEK-293T; [2]): 55%
Population Fragmented Nuclei (%) (HEK-293T; [2]): 1% and 2%
Population Healthy Nuclei (%) (HEK-293T; [2]): 80% and 78%
Population Hoechst High Intensity Objects (%) (HEK-293T; [2]): 9% and 6%
Population Membrane Permeable-Phenotype (%) (HEK-293T; [2]): 2%
Population Mitochondria Different-Phenotype (%) (HEK-293T; [2]): 40% and 53%
Population Mitotic Cells (%) (HEK-293T; [2]): 44%
Population Normal (%) (HEK-293T; [2]): 90% and 93%
Population Pyknosed Nuclei (%) (HEK-293T; [2]): 17% and 19%
Population Tubulin-Different-Phenotype (%) (HEK-293T; [2]): 83% and 88%
Total Cell Count (HEK-293T; [2]): 580 and 531
Population Apoptotic (%) (HEK-293T; [3]): 57% and 47%
Population Fragmented Nuclei (%) (HEK-293T; [3]): 7% and 5%
Population Healthy Nuclei (%) (HEK-293T; [3]): 80% and 88%
Population Hoechst High Intensity Objects (%) (HEK-293T; [3]): 5% and 7%
Population Membrane Permeable-Phenotype (%) (HEK-293T; [3]): 1%
Population Mitochondria Different-Phenotype (%) (HEK-293T; [3]): 12% and 4%
Population Mitotic Cells (%) (HEK-293T; [3]): 42% and 52%
Population Normal (%) (HEK-293T; [3]): 94% and 92%
Population Pyknosed Nuclei (%) (HEK-293T; [3]): 11% and 6%
Population Tubulin-Different-Phenotype (%) (HEK-293T; [3]): 36% and 29%
Total Cell Count (HEK-293T; [3]): 621 and 951
Population Apoptotic (%) (HEK-293T; [4]): 67% and 63%
Population Fragmented Nuclei (%) (HEK-293T; [4]): 4%
Population Healthy Nuclei (%) (HEK-293T; [4]): 81% and 82%
Population Hoechst High Intensity Objects (%) (HEK-293T; [4]): 6% and 9%
Population Membrane Permeable-Phenotype (%) (HEK-293T; [4]): 1%
Population Mitochondria Different-Phenotype (%) (HEK-293T; [4]): 46% and 48%
Population Mitotic Cells (%) (HEK-293T; [4]): 32% and 36%
Population Normal (%) (HEK-293T; [4]): 93% and 90%
Population Pyknosed Nuclei (%) (HEK-293T; [4]): 14% and 13%
Population Tubulin-Different-Phenotype (%) (HEK-293T; [4]): 86% and 82%
Total Cell Count (HEK-293T; [4]): 619 and 581
Population Apoptotic (%) (HEK-293T; [5]): 31% and 16%
Population Fragmented Nuclei (%) (HEK-293T; [5]): 9% and 8%
Population Healthy Nuclei (%) (HEK-293T; [5]): 85% and 87%
Population Hoechst High Intensity Objects (%) (HEK-293T; [5]): 8% and 10%
Population Membrane Permeable-Phenotype (%) (HEK-293T; [5]): 5% and 3%
Population Mitochondria Different-Phenotype (%) (HEK-293T; [5]): 1% and 0%
Population Mitotic Cells (%) (HEK-293T; [5]): 68% and 83%
Population Normal (%) (HEK-293T; [5]): 91% and 89%
Population Pyknosed Nuclei (%) (HEK-293T; [5]): 5% and 3%
Population Tubulin-Different-Phenotype (%) (HEK-293T; [5]): 14% and 11%
Total Cell Count (HEK-293T; [5]): 1435 and 2116
Population Apoptotic (%) (HEK-293T; [6]): 44% and 58%
Population Fragmented Nuclei (%) (HEK-293T; [6]): 5% and 6%
Population Healthy Nuclei (%) (HEK-293T; [6]): 86% and 85%
Population Hoechst High Intensity Objects (%) (HEK-293T; [6]): 9% and 10%
Population Membrane Permeable-Phenotype (%) (HEK-293T; [6]): 4% and 6%
Population Mitochondria Different-Phenotype (%) (HEK-293T; [6]): 8% and 12%
Population Mitotic Cells (%) (HEK-293T; [6]): 55% and 41%
Population Normal (%) (HEK-293T; [6]): 90% and 89%
Population Pyknosed Nuclei (%) (HEK-293T; [6]): 8%
Population Tubulin-Different-Phenotype (%) (HEK-293T; [6]): 64% and 60%
Total Cell Count (HEK-293T; [6]): 952 and 839
Population Apoptotic (%) (Fibroblast; [1]): 40% and 38%
Population Fragmented Nuclei (%) (Fibroblast; [1]): 16% and 14%
Population Healthy Nuclei (%) (Fibroblast; [1]): 51% and 64%
Population Hoechst High Intensity Objects (%) (Fibroblast; [1]): 0%
Population Membrane Permeable-Phenotype (%) (Fibroblast; [1]): 7% and 5%
Population Mitochondria Different-Phenotype (%) (Fibroblast; [1]): 1% and 2%
Population Mitotic Cells (%) (Fibroblast; [1]): 59% and 61%
Population Normal (%) (Fibroblast; [1]): 100%
Population Pyknosed Nuclei (%) (Fibroblast; [1]): 32% and 21%
Population Tubulin-Different-Phenotype (%) (Fibroblast; [1]): 14% and 13%
Total Cell Count (Fibroblast; [1]): 190 and 200
Population Apoptotic (%) (Fibroblast; [2]): 52% and 41%
Population Fragmented Nuclei (%) (Fibroblast; [2]): 15% and 22%
Population Healthy Nuclei (%) (Fibroblast; [2]): 65% and 62%
Population Hoechst High Intensity Objects (%) (Fibroblast; [2]): 0%
Population Membrane Permeable-Phenotype (%) (Fibroblast; [2]): 5% and 1%
Population Mitochondria Different-Phenotype (%) (Fibroblast; [2]): 5% and 9%
Population Mitotic Cells (%) (Fibroblast; [2]): 47% and 58%
Population Normal (%) (Fibroblast; [2]): 99% and 100%
Population Pyknosed Nuclei (%) (Fibroblast; [2]): 19% and 14%
Population Tubulin-Different-Phenotype (%) (Fibroblast; [2]): 45% and 36%
Total Cell Count (Fibroblast; [2]): 187 and 323
Population Apoptotic (%) (Fibroblast; [3]): 64% and 46%
Population Fragmented Nuclei (%) (Fibroblast; [3]): 15% and 17%
Population Healthy Nuclei (%) (Fibroblast; [3]): 58% and 66%
Population Hoechst High Intensity Objects (%) (Fibroblast; [3]): 0%
Population Membrane Permeable-Phenotype (%) (Fibroblast; [3]): 13% and 6%
Population Mitochondria Different-Phenotype (%) (Fibroblast; [3]): 1% and 3%
Population Mitotic Cells (%) (Fibroblast; [3]): 35% and 53%
Population Normal (%) (Fibroblast; [3]): 100%
Population Pyknosed Nuclei (%) (Fibroblast; [3]): 25% and 16%
Population Tubulin-Different-Phenotype (%) (Fibroblast; [3]): 23% and 12%
Total Cell Count (Fibroblast; [3]): 206 and 196
Population Apoptotic (%) (Fibroblast; [4]): 80% and 58%
Population Fragmented Nuclei (%) (Fibroblast; [4]): 15% and 24%
Population Healthy Nuclei (%) (Fibroblast; [4]): 72% and 65%
Population Hoechst High Intensity Objects (%) (Fibroblast; [4]): 1%
Population Membrane Permeable-Phenotype (%) (Fibroblast; [4]): 2% and 1%
Population Mitochondria Different-Phenotype (%) (Fibroblast; [4]): 16% and 15%
Population Mitotic Cells (%) (Fibroblast; [4]): 19% and 41%
Population Normal (%) (Fibroblast; [4]): 98%
Population Pyknosed Nuclei (%) (Fibroblast; [4]): 11% and 10%
Population Tubulin-Different-Phenotype (%) (Fibroblast; [4]): 49% and 42%
Total Cell Count (Fibroblast; [4]): 187 and 299
Population Apoptotic (%) (Fibroblast; [5]): 82% and 60%
Population Fragmented Nuclei (%) (Fibroblast; [5]): 19% and 15%
Population Healthy Nuclei (%) (Fibroblast; [5]): 60% and 71%
Population Hoechst High Intensity Objects (%) (Fibroblast; [5]): 0%
Population Membrane Permeable-Phenotype (%) (Fibroblast; [5]): 7% and 4%
Population Mitochondria Different-Phenotype (%) (Fibroblast; [5]): 4% and 1%
Population Mitotic Cells (%) (Fibroblast; [5]): 17% and 39%
Population Normal (%) (Fibroblast; [5]): 99%
Population Pyknosed Nuclei (%) (Fibroblast; [5]): 20% and 12%
Total Cell Count (Fibroblast; [5]): 195 and 226
Population Apoptotic (%) (Fibroblast; [6]): 73% and 90%
Population Fragmented Nuclei (%) (Fibroblast; [6]): 23% and 32%
Population Healthy Nuclei (%) (Fibroblast; [6]): 67% and 57%
Population Hoechst High Intensity Objects (%) (Fibroblast; [6]): 1% and 0%
Population Membrane Permeable-Phenotype (%) (Fibroblast; [6]): 2%
Population Mitochondria Different-Phenotype (%) (Fibroblast; [6]): 5% and 7%
Population Mitotic Cells (%) (Fibroblast; [6]): 26% and 9%
Population Normal (%) (Fibroblast; [6]): 99%
Population Pyknosed Nuclei (%) (Fibroblast; [6]): 9%
Population Tubulin-Different-Phenotype (%) (Fibroblast; [6]): 33% and 34%
Total Cell Count (Fibroblast; [6]): 201 and 323
Population Healthy Nuclei (%) (U2OS; [1]): 42% and 81%
Population Hoechst High Intensity Objects (%) (U2OS; [1]): 0%
Population Membrane Permeable-Phenotype (%) (U2OS; [1]): 0% and 1%
Population Mitochondria Different-Phenotype (%) (U2OS; [1]): 0% and 2%
Population Normal (%) (U2OS; [1]): 100%
Population Pyknosed Nuclei (%) (U2OS; [1]): 7% and 15%
Population Tubulin-Different-Phenotype (%) (U2OS; [1]): 100% and 81%
Population Healthy Nuclei (%) (U2OS; [2]): 49% and 77%
Population Hoechst High Intensity Objects (%) (U2OS; [2]): 0% and 1%
Population Membrane Permeable-Phenotype (%) (U2OS; [2]): 6% and 3%
Population Mitotic Cells (%) (U2OS; [2]): 80% and 36%
Population Normal (%) (U2OS; [2]): 100% and 98%
Population Pyknosed Nuclei (%) (U2OS; [2]): 8% and 17%
Population Tubulin-Different-Phenotype (%) (U2OS; [2]): 36% and 42%
Population Healthy Nuclei (%) (U2OS; [3]): 53% and 88%
Population Hoechst High Intensity Objects (%) (U2OS; [3]): 0%
Population Membrane Permeable-Phenotype (%) (U2OS; [3]): 0% and 2%
Population Mitochondria Different-Phenotype (%) (U2OS; [3]): 0% and 1%
Population Mitotic Cells (%) (U2OS; [3]): 0% and 24%
Population Normal (%) (U2OS; [3]): 100%
Population Pyknosed Nuclei (%) (U2OS; [3]): 0% and 9%
Population Tubulin-Different-Phenotype (%) (U2OS; [3]): 87% and 85%
Population Apoptotic (%) (U2OS; [4]): 63% and 64%
Population Healthy Nuclei (%) (U2OS; [4]): 39% and 73%
Population Hoechst High Intensity Objects (%) (U2OS; [4]): 0%
Population Membrane Permeable-Phenotype (%) (U2OS; [4]): 3%
Population Mitochondria Different-Phenotype (%) (U2OS; [4]): 12% and 19%
Population Mitotic Cells (%) (U2OS; [4]): 36% and 35%
Population Normal (%) (U2OS; [4]): 100% and 99%
Population Pyknosed Nuclei (%) (U2OS; [4]): 14% and 20%
Population Tubulin-Different-Phenotype (%) (U2OS; [4]): 32% and 51%
Population Healthy Nuclei (%) (U2OS; [5]): 55% and 88%
Population Hoechst High Intensity Objects (%) (U2OS; [5]): 0%
Population Normal (%) (U2OS; [5]): 100%
Population Pyknosed Nuclei (%) (U2OS; [5]): 3% and 7%
Population Tubulin-Different-Phenotype (%) (U2OS; [5]): 100% and 88%
Population Apoptotic (%) (U2OS; [6]): 92% and 74%
Population Healthy Nuclei (%) (U2OS; [6]): 34% and 66%
Population Hoechst High Intensity Objects (%) (U2OS; [6]): 0%
Population Membrane Permeable-Phenotype (%) (U2OS; [6]): 7% and 4%
Population Mitochondria Different-Phenotype (%) (U2OS; [6]): 7%
Population Normal (%) (U2OS; [6]): 100% and 99%
Population Pyknosed Nuclei (%) (U2OS; [6]): 16% and 24%
Population Tubulin-Different-Phenotype (%) (U2OS; [6]): 51% and 55%
